Assays:
[1] = molecular target: T1, BtProRS1 (Bacillus thuringiensis, UniProt Q6HEZ6); assay: HF inhibition assay; assay type: biochemical
T1 sequence (Q6HEZ6 1-566): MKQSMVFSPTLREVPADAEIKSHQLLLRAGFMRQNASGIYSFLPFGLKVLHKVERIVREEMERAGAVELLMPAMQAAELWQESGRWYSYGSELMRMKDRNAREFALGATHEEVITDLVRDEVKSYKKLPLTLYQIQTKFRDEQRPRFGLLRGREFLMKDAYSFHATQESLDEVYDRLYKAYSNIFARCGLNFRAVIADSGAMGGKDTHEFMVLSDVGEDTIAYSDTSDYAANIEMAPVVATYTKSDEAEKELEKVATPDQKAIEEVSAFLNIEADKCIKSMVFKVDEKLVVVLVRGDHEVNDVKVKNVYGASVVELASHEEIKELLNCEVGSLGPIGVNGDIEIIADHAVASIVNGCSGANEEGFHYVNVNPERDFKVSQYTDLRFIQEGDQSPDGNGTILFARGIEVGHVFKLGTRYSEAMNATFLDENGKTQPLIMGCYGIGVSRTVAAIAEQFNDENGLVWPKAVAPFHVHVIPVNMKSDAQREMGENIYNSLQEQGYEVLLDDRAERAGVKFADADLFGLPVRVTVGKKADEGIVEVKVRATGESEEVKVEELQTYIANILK
In short: (§1)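 Purified His6-tagged enzyme (100 nM final) was mixed with test compound (0.1 nM–10 μM) in 50 μl aminoacylation buffer. Incubation was 10 min at 30°C, with TCA-filter scintillation counting. Relative activity is rate with inhibitor over rate without, and curves were fitted per enzyme.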

[2] = molecular target: T2, BtProRS2 (Bacillus thuringiensis, UniProt Q6HNZ7); assay: HF inhibition assay; assay type: biochemical
T2 sequence (Q6HNZ7 1-476): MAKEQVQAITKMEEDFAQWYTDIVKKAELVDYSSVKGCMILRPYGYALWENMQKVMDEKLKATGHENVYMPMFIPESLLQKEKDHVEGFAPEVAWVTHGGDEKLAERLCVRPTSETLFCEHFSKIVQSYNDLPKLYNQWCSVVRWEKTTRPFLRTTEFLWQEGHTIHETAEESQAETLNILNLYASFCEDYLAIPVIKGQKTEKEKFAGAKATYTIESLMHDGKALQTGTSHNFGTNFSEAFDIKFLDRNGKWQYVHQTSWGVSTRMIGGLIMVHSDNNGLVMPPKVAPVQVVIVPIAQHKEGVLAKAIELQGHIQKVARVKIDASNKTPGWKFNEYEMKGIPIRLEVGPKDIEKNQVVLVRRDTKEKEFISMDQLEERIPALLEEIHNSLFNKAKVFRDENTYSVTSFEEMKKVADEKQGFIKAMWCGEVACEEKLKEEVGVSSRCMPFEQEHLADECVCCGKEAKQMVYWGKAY
In short: as §1

[3] = test system: total cellular extracts of B. thuringiensis; assay: HF inhibition assay with total cellular extracts; assay type: biochemical, Bacillus thuringiensis; conditions: 3 μg of total cellular extracts in 50-μl aminoacylation buffer, 30°C, 10 min
In short: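 B. thuringiensis ATCC 13367 was grown 24 h at 30°C in LB with shaking, PBS-washed, glass-bead lysed on ice in HEPES pH 7.2 buffer with protease inhibitors, and cleared. Extract (3 μg) was incubated with test compound (0.1 nM–10 μM) 10 min at 30°C; [3H]-proline charging of tRNA^Pro was filter-counted. Relative activity curves were fitted using the individual-enzyme curves to give the ProRS1 activity proportion.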

[4] = test system: P. falciparum ProRS; conditions: cited from earlier work
[5] = test system: T. gondii ProRS; conditions: cited from earlier work
[6] = test system: P-type ProRS (such as Pseudomonas aeruginosa ProRS); conditions: cited from earlier work
[7] = molecular target: T1, BtProRS1; assay: Aminoacylation after pretreatment of the enzyme with H2O2, DTT, urea or GnHCl; assay type: biochemical
In short: (§2)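 Purified His6-tagged enzymes were expressed in E. coli BL21-CodonPlus(DE3) and purified by Ni-NTA. Enzymes at 1000 nM were pretreated 10 min at 20°C with H2O2 (0–32 mM), DTT (0–80 mM), urea (0–3200 mM) or GnHCl (0–3200 mM). They were then diluted to 100 nM final in buffer with 4 mM ATP, 10 μM transcribed tRNA^Pro and 21.13 μM [3H]-proline, run 10 min at 30°C, with TCA filter counting; three independent experiments.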

[8] = molecular target: T2, BtProRS2; assay: as above; assay type: biochemical
In short: as §2

IC50 [7]	IC50 [8]	SMILES	IC50 [1]	IC50 [2]	IC50 for BtProRS2 lower than that for BtProRS1 ([2]; ratio of IC50 BtProRS1 to BtProRS2)	IC50 [3]	IC50 [4]	IC50 [5]	less effective against a P-type ProRS than against E-type ProRS [6]
		O=C(CC1NCCCC1O)Cn1cnc2cc(Br)c(Cl)cc2c1=O (stereo not drawn) [HF, halofuginone]	0.68 µM	0.17 µM	4 fold	~0.4 µM	0.009 µM	0.00541 µM	~100 fold
27000 µM	> 80000 µM	O[C@@H](CS)[C@@H](O)CS (racemic) [DTT, Dithiothreitol]							
